Test results from ChEMBL document CHEMBL2069244 (Bioorg Med Chem Lett, 2012).
Activity calls are given as the source filed them. The rule behind the calls is not given here.

Legend:
Mus musculus [1] = assay: Anticonvulsant activity in mouse assessed as protection against maximal electroshock-induced seizures at 30 mg/kg, ip after 0.5 hrs; assay type: functional, organism-based; set-up: dose 30 mg/kg
Outline: (§1)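 Mice dosed ip in 30% polyethylene glycol. Corneas pretreated with 1% tetracaine, then 60 Hz alternating current (50 mA) applied for 0.2 s via corneal electrodes. Protection means absence of the hindlimb tonic extensor component. Scored as number protected/number tested.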

Mus musculus [2] = assay: Anticonvulsant activity in mouse assessed as protection against maximal electroshock-induced seizures at 100 mg/kg, ip after 4 hrs; assay type: functional, organism-based; set-up: dose 100 mg/kg; outline: as §1
Mus musculus [3] = assay: Anticonvulsant activity in mouse assessed as protection against maximal electroshock-induced seizures at 100 mg/kg, ip after 0.5 hrs; assay type: functional, organism-based; set-up: dose 100 mg/kg; outline: as §1
Mus musculus [4] = assay: Anticonvulsant activity in mouse assessed as protection against maximal electroshock-induced seizures at 300 mg/kg, ip after 0.5 hrs; assay type: functional, organism-based; set-up: dose 300 mg/kg; outline: as §1
Mus musculus [5] = assay: Anticonvulsant activity in mouse assessed as protection against maximal electroshock-induced seizures at 300 mg/kg, ip after 4 hrs; assay type: functional, organism-based; set-up: dose 300 mg/kg; outline: as §1
Mus musculus [6] = assay: Anticonvulsant activity in mouse assessed as protection against maximal electroshock-induced seizures at 30 mg/kg, ip after 0.25 hrs; assay type: functional, organism-based; set-up: dose 30 mg/kg; outline: as §1
Mus musculus [7] = assay: Anticonvulsant activity in mouse assessed as protection against maximal electroshock-induced seizures at 30 mg/kg, ip after 1 hr; assay type: functional, organism-based; set-up: dose 30 mg/kg; outline: as §1
Mus musculus [8] = assay: Anticonvulsant activity in mouse assessed as protection against maximal electroshock-induced seizures at 30 mg/kg, ip after 2 hrs; assay type: functional, organism-based; set-up: dose 30 mg/kg; outline: as §1
Mus musculus [9] = assay: Anticonvulsant activity in mouse assessed as protection against maximal electroshock-induced seizures at 30 mg/kg, ip after 4 hrs; assay type: functional, organism-based; set-up: dose 30 mg/kg; outline: as §1
Mus musculus [10] = assay: Anticonvulsant activity in mouse assessed as protection against maximal electroshock-induced seizures at 30 mg/kg, ip after 6 hrs; assay type: functional, organism-based; set-up: dose 30 mg/kg; outline: as §1
Mus musculus [11] = assay: Anticonvulsant activity in mouse assessed as protection against subcutaneous pentylenetetrazole-induced seizures at 30 mg/kg, ip after 0.5 hrs; assay type: functional, organism-based; set-up: dose 30 mg/kg
Mus musculus [12] = assay: Anticonvulsant activity in mouse assessed as protection against subcutaneous pentylenetetrazole-induced seizures at 100 mg/kg, ip after 0.5 hrs; assay type: functional, organism-based; set-up: dose 100 mg/kg
Mus musculus [13] = assay: Anticonvulsant activity in mouse assessed as protection against subcutaneous pentylenetetrazole-induced seizures at 300 mg/kg, ip after 0.5 hrs; assay type: functional, organism-based; set-up: dose 300 mg/kg
Mus musculus [14] = assay: Anticonvulsant activity in mouse assessed as protection against subcutaneous pentylenetetrazole-induced seizures at 30 mg/kg, ip after 4 hrs; assay type: functional, organism-based; set-up: dose 30 mg/kg
Mus musculus [15] = assay: Anticonvulsant activity in mouse assessed as protection against subcutaneous pentylenetetrazole-induced seizures at 100 mg/kg, ip after 4 hrs; assay type: functional, organism-based; set-up: dose 100 mg/kg
Mus musculus [16] = assay: Anticonvulsant activity in mouse assessed as protection against subcutaneous pentylenetetrazole-induced seizures at 300 mg/kg, ip after 4 hrs; assay type: functional, organism-based; set-up: dose 300 mg/kg
Mus musculus [17] = assay: Neurotoxicity in mouse at 30 mg/kg, ip after 0.5 hrs by 6Hz psychomotor seizure test; assay type: toxicity, organism-based; set-up: dose 30 mg/kg, route intraperitoneal; settings: in vivo
Outline: (§2)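 Mice dosed ip in 30% polyethylene glycol and placed on a rotorod at 6 rpm. An animal is scored toxic if it falls off three times within 1 min.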

Mus musculus [18] = assay: Neurotoxicity in mouse at 30 mg/kg, ip after 4 hrs by 6Hz psychomotor seizure test; assay type: toxicity, organism-based; set-up: dose 30 mg/kg, route intraperitoneal; settings: in vivo; outline: as §2
Mus musculus [19] = assay: Neurotoxicity in mouse at 100 mg/kg, ip after 0.25 hrs by 6Hz psychomotor seizure test; assay type: toxicity, organism-based; set-up: dose 100 mg/kg, route intraperitoneal; settings: in vivo; outline: as §2
Mus musculus [20] = assay: Neurotoxicity in mouse at 100 mg/kg, ip after 0.5 hrs by 6Hz psychomotor seizure test; assay type: toxicity, organism-based; set-up: dose 100 mg/kg, route intraperitoneal; settings: in vivo; outline: as §2
Mus musculus [21] = assay: Neurotoxicity in mouse at 100 mg/kg, ip after 1 hrs by 6Hz psychomotor seizure test; assay type: toxicity, organism-based; set-up: dose 100 mg/kg, route intraperitoneal; settings: in vivo; outline: as §2
Mus musculus [22] = assay: Neurotoxicity in mouse at 100 mg/kg, ip after 2 hrs by 6Hz psychomotor seizure test; assay type: toxicity, organism-based; set-up: dose 100 mg/kg, route intraperitoneal; settings: in vivo; outline: as §2
Mus musculus [23] = assay: Neurotoxicity in mouse at 100 mg/kg, ip after 4 hrs by 6Hz psychomotor seizure test; assay type: toxicity, organism-based; set-up: dose 100 mg/kg, route intraperitoneal; settings: in vivo; outline: as §2
Mus musculus [24] = assay: Neurotoxicity in mouse at 100 mg/kg, ip after 6 hrs by 6Hz psychomotor seizure test; assay type: toxicity, organism-based; set-up: dose 100 mg/kg, route intraperitoneal; settings: in vivo; outline: as §2
Mus musculus [25] = assay: Neurotoxicity in mouse at 300 mg/kg, ip after 4 hrs by 6Hz psychomotor seizure test; assay type: toxicity, organism-based; set-up: dose 300 mg/kg, route intraperitoneal; settings: in vivo; outline: as §2
Mus musculus [26] = assay: Anticonvulsant activity in ip dosed mouse assessed as protection against 32mA-induced seizure measured after 0.25 to 0.5 hrs by 6Hz psychomotor seizure test
Mus musculus [27] = assay: Anticonvulsant activity in mouse assessed as protection against maximal electroshock-induced seizures at 100 mg/kg, ip after 0.25 hrs; assay type: functional, organism-based; set-up: dose 100 mg/kg; outline: as §1
Mus musculus [28] = assay: Anticonvulsant activity in mouse assessed as protection against maximal electroshock-induced seizures at 100 mg/kg, ip after 1 hrs; assay type: functional, organism-based; set-up: dose 100 mg/kg; outline: as §1
Mus musculus [29] = assay: Anticonvulsant activity in mouse assessed as protection against maximal electroshock-induced seizures at 100 mg/kg, ip after 2 hrs; assay type: functional, organism-based; set-up: dose 100 mg/kg; outline: as §1
Mus musculus [30] = assay: Anticonvulsant activity in mouse assessed as protection against maximal electroshock-induced seizures at 100 mg/kg, ip after 6 hrs; assay type: functional, organism-based; set-up: dose 100 mg/kg; outline: as §1
Mus musculus [31] = assay: Anticonvulsant activity in mouse assessed as peak time to protect against electrically-induced seizure at 100 mg/kg, ip by 6Hz psychomotor seizure test; assay type: functional; settings: route intraperitoneal
Outline: (§3)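 Mice dosed ip in 30% polyethylene glycol, then given a 6 Hz, 32 mA corneal stimulus. Animals lacking the minimal clonic phase and stereotyped automatistic behaviours count as protected. Data are number protected/number tested at each time after dosing.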

Mus musculus [32] = assay: Protective index, ratio of TD50 for neurotoxicity in ip dosed mouse to ED50 for anticonvulsant activity in mouse by 6Hz psychomotor seizure test; assay type: functional
Outline: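 Mice dosed ip in 30% polyethylene glycol. TD50 comes from rotorod toxicity at 6 rpm (three falls in 1 min). ED50 comes from 6 Hz, 32 mA seizure protection. Both are from probit analysis with 95% confidence intervals, and the index is TD50/ED50.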

Mus musculus [33] = assay: Anticonvulsant activity in mouse assessed as protection against 32mA-induced seizure at 100 mg/kg, ip after 0.25 hrs by 6Hz psychomotor seizure test; assay type: functional, organism-based; set-up: dose 100 mg/kg; outline: as §3
Mus musculus [34] = assay: Anticonvulsant activity in mouse assessed as protection against 32mA-induced seizure at 100 mg/kg, ip after 0.5 hrs by 6Hz psychomotor seizure test; assay type: functional, organism-based; set-up: dose 100 mg/kg; outline: as §3
Mus musculus [35] = assay: Anticonvulsant activity in mouse assessed as protection against 32mA-induced seizure at 100 mg/kg, ip after 1 hr by 6Hz psychomotor seizure test; assay type: functional, organism-based; set-up: dose 100 mg/kg; outline: as §3
Mus musculus [36] = assay: Anticonvulsant activity in mouse assessed as protection against 32mA-induced seizure at 100 mg/kg, ip after 2 hrs by 6Hz psychomotor seizure test; assay type: functional, organism-based; set-up: dose 100 mg/kg; outline: as §3
Mus musculus [37] = assay: Anticonvulsant activity in mouse assessed as protection against 32mA-induced seizure at 100 mg/kg, ip after 4 hrs by 6Hz psychomotor seizure test; assay type: functional, organism-based; set-up: dose 100 mg/kg; outline: as §3
Mus musculus [38] = assay: Neurotoxicity in mouse at 300 mg/kg, ip after 0.5 hrs by 6Hz psychomotor seizure test; assay type: toxicity, organism-based; set-up: dose 300 mg/kg, route intraperitoneal; settings: in vivo; outline: as §2

SMILES | Activity (Mus musculus [1]) | Activity (Mus musculus [2]) | Activity (Mus musculus [3]) | Activity (Mus musculus [4]) | Activity (Mus musculus [5]) | Activity (Mus musculus [9]) | Activity (Mus musculus [11]) | Activity (Mus musculus [12]) | Activity (Mus musculus [13]) | Activity (Mus musculus [14]) | Activity (Mus musculus [15]) | Activity (Mus musculus [16]) | Activity (Mus musculus [17]) | Activity (Mus musculus [18]) | Activity (Mus musculus [19]) | Activity (Mus musculus [20]) | Activity (Mus musculus [21]) | Activity (Mus musculus [22]) | Activity (Mus musculus [23]) | Activity (Mus musculus [25]) | other results
CCCc1cc(C(O)C(F)(F)F)ccc1O (stereo not drawn) | inactive | inactive | inactive | Active | Active | inactive | inactive | inactive | Active | inactive | inactive | inactive | Non-toxic | Non-toxic | Non-toxic | Non-toxic | Non-toxic | Non-toxic | Non-toxic | Non-toxic | Activity (Mus musculus [6]): inactive; Activity (Mus musculus [7]): inactive; Activity (Mus musculus [8]): inactive; Activity (Mus musculus [10]): inactive; Activity (Mus musculus [24]): Non-toxic
CC(C)c1cccc(C(C)C)c1O [PROPOFOL] |  |  |  |  |  |  |  |  |  |  |  |  |  |  |  |  |  |  |  |  | ED50 (Mus musculus [26]): 38.6 mg/kg
CC(C)c1cc(C(O)C(F)(F)F)ccc1O (stereo not drawn) | inactive | inactive | inactive | Active | Active | inactive | inactive | inactive | Active | inactive | inactive | Active |  |  |  |  |  |  |  |  | Activity (Mus musculus [27]): inactive; Activity (Mus musculus [28]): inactive; Activity (Mus musculus [29]): inactive; Activity (Mus musculus [30]): inactive; Time (Mus musculus [31]): 0.25 h; Ratio TD50/ED50 (Mus musculus [32]): 1.9; ED50 (Mus musculus [26]): 84.1 mg/kg
Cc1cc(C(O)C(F)(F)F)ccc1O (stereo not drawn) | inactive | inactive | inactive | Active | Active |  | inactive | inactive | inactive | inactive | inactive | inactive | Non-toxic | Non-toxic | Non-toxic | Non-toxic | Non-toxic | Non-toxic | Non-toxic | Non-toxic | Activity (Mus musculus [27]): inactive; Activity (Mus musculus [28]): inactive; Activity (Mus musculus [29]): inactive; Activity (Mus musculus [30]): inactive; Activity (Mus musculus [33]): inactive; Activity (Mus musculus [34]): inactive; Activity (Mus musculus [35]): Active; Activity (Mus musculus [36]): inactive; Activity (Mus musculus [37]): inactive; Activity (Mus musculus [24]): Non-toxic; Activity (Mus musculus [38]): Non-toxic
CCc1cc(C(O)C(F)(F)F)ccc1O (stereo not drawn) | inactive | inactive | inactive | inactive | inactive | inactive | inactive | inactive | inactive | inactive | inactive | inactive | Non-toxic | Non-toxic |  | Non-toxic |  |  | Non-toxic | Non-toxic | Activity (Mus musculus [33]): inactive; Activity (Mus musculus [34]): inactive; Activity (Mus musculus [35]): inactive; Activity (Mus musculus [36]): inactive; Activity (Mus musculus [37]): inactive; Activity (Mus musculus [38]): Non-toxic
